This note sets out measurements from ChEMBL document CHEMBL4196066, “Design and synthesis of furyl/thineyl pyrroloquinolones based on natural alkaloid perlolyrine, lead to the discovery of potent and selective PDE5 inhibitors” (Eur J Med Chem, 2018).

For data set [1], the target named is cGMP-inhibited 3',5'-cyclic phosphodiesterase 3B (Homo sapiens) (UniProt Q13370). In words: Inhibition of N-terminal GST-tagged recombinant human PDE3B (592 end residues) expressed in Baculovirus infected Sf9 insect cells at 8 uM using FAM-cAMP as substrate after 1 hr by fluorescence polarization assay relative to control. (In general: Fluorescence polarisation rises when a labelled molecule tumbles more slowly, as on binding a larger partner.)

The nature of data set [2]: MRT in Wistar rat at 2 mg/kg, iv. The format is ADME, organism-based. To be noted: in vivo.
Data set [3] deals with cGMP-dependent 3',5'-cyclic phosphodiesterase (Homo sapiens) (UniProt O00408). The data set is described as follows: Inhibition of N-terminal FLAG-tagged human PDE2A1 (2 to 941 residues) expressed in Baculovirus infected Sf9 insect cells at 250 uM using FAM-cAMP as substrate after 1 hr by fluorescence polarization assay relative to control.
Data set [4] addresses Cone cGMP-specific 3',5'-cyclic phosphodiesterase subunit alpha' (Homo sapiens, UniProt P51160). The data set is described as follows: Inhibition of N-terminal GST-tagged full length recombinant human PDE6C expressed in Baculovirus infected Sf9 insect cells using […] as substrate after 1 hr by fluorescence polarization assay.
The species entered for data set [5] is Homo sapiens. In words: Selectivity ratio of IC50 for N-terminal GST-tagged full length recombinant human PDE11A to IC50 for N-terminal GST-tagged full length recombinant human PDE5A1 catalytic domain.
Data set [6] is filed under the species Homo sapiens. In words: Selectivity ratio of IC50 for N-terminal GST-tagged recombinant human PDE3B (592 end residues) to IC50 for N-terminal GST-tagged full length recombinant human PDE5A1 catalytic domain.
The species entered for data set [7] is Homo sapiens. The data set is described as follows: Selectivity ratio of IC50 for N-terminal FLAG-tagged human PDE2A1 (2 to 941 residues) to IC50 for N-terminal GST-tagged full length recombinant human PDE5A1 catalytic domain.
Data set [8] can be described thus: Tmax in Wistar rat at 2 mg/kg, iv. It is filed as ADME, organism-based. To be noted: in vivo.
Data set [9] deals with Rattus norvegicus. The data set is described as follows: AUC (0 to infinity) in Wistar rat at 15 mg/kg, po. It is filed as ADME, organism-based. Also noted: dose 15 mg/kg, route oral, time infinity. To be noted: in vivo. In a few lines: (§1)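 Male Wistar rats (228−249 g) fasted 12 h, dosed orally in 0.5% methylcellulose. Blood drawn at 0, 0.5, 1, 1.5, 2, 4, 6, 12 and 24 h; plasma separated by centrifugation at 4 °C, stored at −80 °C, drug measured by LC–MS/MS, and PK parameters computed from the concentration–time data.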

The nature of data set [10]: Half life in Wistar rat at 2 mg/kg, iv. To be noted: in vivo. It is filed as ADME, organism-based.
For data set [11], the target named is cGMP-dependent 3',5'-cyclic phosphodiesterase (Homo sapiens) (UniProt O00408). The data set is described as follows: Inhibition of N-terminal FLAG-tagged human PDE2A1 (2 to 941 residues) expressed in Baculovirus infected Sf9 insect cells at 8 uM using FAM-cAMP as substrate after 1 hr by fluorescence polarization assay relative to control.
Data set [12] is filed under the species Homo sapiens. In words: Selectivity ratio of IC50 for N-terminal GST-tagged full length recombinant human PDE1A to IC50 for N-terminal GST-tagged full length recombinant human PDE5A1 catalytic domain.
The test system of a further data set is Oryctolagus cuniculus. The data set is described as follows: Vasorelaxant activity in iv dosed New Zealand rabbit assessed as induction of ICP change in response to electrically pelvic nerve stimulation administered as bolus dose. It is filed as functional.
Data set [13] in a line: Volume of distribution at steady state in Wistar rat at 2 mg/kg, iv. To be noted: in vivo, read-out: Vdss. The format is ADME, organism-based.
The next data set concerns Thoracic aorta. The data set is described as follows: Vasorelaxant activity in norepinephrine-pretreated New Zealand rabbit thoracic aorta assessed as increase in aortic relaxation at 1 uM measured after 15 mins relative to control. It is filed as functional, Oryctolagus cuniculus. Also noted: scale not given: the % may be the effect or the level left. In a few lines:
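Thoracic aortic rings from New Zealand white rabbits were held in Krebs buffer at 2 g resting tension (0%) and equilibrated 2 h. Rings were contracted to maximum with 1 µM norepinephrine (100%). Compounds were added cumulatively at 15 min intervals, with tension recorded 15 min after each dose. Relaxation % = (max − recorded)/(max − 2 g) × 100; n = 1–2 rings.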

Data set [14] has as its target 3',5'-cyclic-AMP phosphodiesterase 4A (Homo sapiens) (UniProt P27815). The data set is described as follows: Inhibition of N-terminal GST-tagged full length recombinant human PDE4A1A expressed in Baculovirus infected Sf9 insect cells at 1.5 uM using FAM-cAMP as substrate after 1 hr by fluorescence polarization assay relative to control.
Data set [15] can be described thus: AUC (0 to infinity) in Wistar rat at 2 mg/kg, iv. The format is ADME, organism-based. Also noted: dose 2 mg/kg, route intravenous, time infinity. To be noted: in vivo.
Data set [16] concerns the target cGMP-specific 3',5'-cyclic phosphodiesterase (Homo sapiens, UniProt O76074). In words: Inhibition of N-terminal GST-tagged full length recombinant human PDE5A1 catalytic domain expressed in Baculovirus infected Sf9 insect cells using FAM-cGMP as substrate after 1 hr by fluorescence polarization assay.
A short description of data set [17]: AUC (0 to 24 hrs) in Wistar rat at 2 mg/kg, iv. The format is ADME, organism-based. Also noted: time < 24 hr, dose 2 mg/kg, route intravenous. To be noted: in vivo.
Data set [18] in a line: AUC (0 to 24 hrs) in Wistar rat at 15 mg/kg, po. The format is ADME, organism-based. Also noted: time < 24 hr, dose 15 mg/kg, route oral. To be noted: in vivo. In a few lines:
as §1

Data set [19] is filed under the species Homo sapiens. In words: Selectivity ratio of IC50 for N-terminal GST-tagged full length recombinant human PDE4A1A to IC50 for N-terminal GST-tagged full length recombinant human PDE5A1 catalytic domain.
The nature of data set [20]: Clearance in Wistar rat at 2 mg/kg, iv. The format is ADME, organism-based. To be noted: in vivo.
Data set [21] in a line: MRT in Wistar rat at 15 mg/kg, po. The format is ADME, organism-based. To be noted: in vivo.
Data set [22] addresses Dual specificity calcium/calmodulin-dependent 3',5'-cyclic nucleotide phosphodiesterase 1A (Homo sapiens) (UniProt P54750). The data set is described as follows: Inhibition of N-terminal GST-tagged full length recombinant human PDE1A expressed in Baculovirus infected Sf9 insect cells at 8 uM using FAM-cAMP as substrate after 1 hr by fluorescence polarization assay relative to control.

The nature of data set [23]: Cmax in Wistar rat at 2 mg/kg, iv. The format is ADME, organism-based. Also noted: dose 2 mg/kg, route intravenous. To be noted: in vivo.
Data set [24] can be described thus: Tmax in Wistar rat at 15 mg/kg, po. It is filed as ADME, organism-based. To be noted: in vivo.
Data set [25] relates to Rattus norvegicus. The data set is described as follows: Volume of distribution at steady state in Wistar rat at 15 mg/kg, po. It is filed as ADME, organism-based. To be noted: in vivo.
The target in data set [26] is Dual 3',5'-cyclic-AMP and -GMP phosphodiesterase 11A (Homo sapiens, UniProt Q9HCR9). In words: Inhibition of N-terminal GST-tagged full length recombinant human PDE11A expressed in Baculovirus infected Sf9 insect cells using FAM-cAMP as substrate after 1 hr by fluorescence polarization assay.
Data set [27] is described as follows: Half life in Wistar rat at 15 mg/kg, po. The format is ADME, organism-based. To be noted: in vivo.
Data set [28] is described as follows: Cmax in Wistar rat at 15 mg/kg, po. It is filed as ADME, organism-based. Also noted: dose 15 mg/kg, route oral. To be noted: in vivo.
Data set [29] is filed under the species Homo sapiens. In words: Selectivity ratio of IC50 for N-terminal GST-tagged full length recombinant human PDE6C to IC50 for N-terminal GST-tagged full length recombinant human PDE5A1 catalytic domain.
A short description of data set [30]: Oral bioavailability in Wistar rat at 15 mg/kg. The format is ADME, organism-based. To be noted: in vivo.
Data set [31] concerns the target Dual specificity calcium/calmodulin-dependent 3',5'-cyclic nucleotide phosphodiesterase 1A (Homo sapiens) (UniProt P54750). In words: Inhibition of N-terminal GST-tagged full length recombinant human PDE1A expressed in Baculovirus infected Sf9 insect cells at 25 uM using FAM-cAMP as substrate after 1 hr by fluorescence polarization assay relative to control.
Data set [32] concerns the target cGMP-inhibited 3',5'-cyclic phosphodiesterase 3B (Homo sapiens) (UniProt Q13370). The data set is described as follows: Inhibition of N-terminal GST-tagged recombinant human PDE3B (592 end residues) expressed in Baculovirus infected Sf9 insect cells at 25 uM using FAM-cAMP as substrate after 1 hr by fluorescence polarization assay relative to control.
The target of data set [33] is cGMP-dependent 3',5'-cyclic phosphodiesterase (Homo sapiens) (UniProt O00408). In words: Inhibition of N-terminal FLAG-tagged human PDE2A1 (2 to 941 residues) expressed in Baculovirus infected Sf9 insect cells at 25 uM using FAM-cAMP as substrate after 1 hr by fluorescence polarization assay relative to control.
The target in data set [34] is 3',5'-cyclic-AMP phosphodiesterase 4A (Homo sapiens) (UniProt P27815). In words: Inhibition of N-terminal GST-tagged full length recombinant human PDE4A1A expressed in Baculovirus infected Sf9 insect cells at 6 uM using FAM-cAMP as substrate after 1 hr by fluorescence polarization assay relative to control.
3',5'-cyclic-AMP phosphodiesterase 4A (Homo sapiens), sequence (P27815 whole entry): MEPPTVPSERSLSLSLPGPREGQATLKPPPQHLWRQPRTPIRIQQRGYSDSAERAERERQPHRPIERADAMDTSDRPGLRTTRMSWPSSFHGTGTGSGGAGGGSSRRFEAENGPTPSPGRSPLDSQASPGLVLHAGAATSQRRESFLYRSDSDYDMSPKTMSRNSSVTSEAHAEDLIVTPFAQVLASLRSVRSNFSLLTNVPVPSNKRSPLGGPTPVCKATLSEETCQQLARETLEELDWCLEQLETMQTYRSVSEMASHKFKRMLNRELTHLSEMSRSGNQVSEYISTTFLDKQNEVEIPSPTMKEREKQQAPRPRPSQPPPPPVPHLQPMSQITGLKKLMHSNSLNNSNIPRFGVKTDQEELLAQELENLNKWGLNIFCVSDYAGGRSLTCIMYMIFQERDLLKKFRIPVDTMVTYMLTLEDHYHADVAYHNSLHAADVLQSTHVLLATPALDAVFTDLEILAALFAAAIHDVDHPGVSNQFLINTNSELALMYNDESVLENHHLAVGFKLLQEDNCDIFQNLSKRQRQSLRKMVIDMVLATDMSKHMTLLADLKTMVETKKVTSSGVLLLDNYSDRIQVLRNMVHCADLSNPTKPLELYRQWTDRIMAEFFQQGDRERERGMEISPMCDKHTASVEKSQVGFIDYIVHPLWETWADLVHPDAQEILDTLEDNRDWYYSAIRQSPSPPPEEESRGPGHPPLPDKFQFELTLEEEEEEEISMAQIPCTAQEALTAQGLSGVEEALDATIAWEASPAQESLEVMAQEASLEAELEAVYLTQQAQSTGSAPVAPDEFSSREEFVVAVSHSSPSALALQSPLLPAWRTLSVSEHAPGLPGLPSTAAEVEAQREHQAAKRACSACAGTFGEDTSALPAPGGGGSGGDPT

cGMP-dependent 3',5'-cyclic phosphodiesterase (Homo sapiens), sequence (O00408 whole entry, the tested form may be a part): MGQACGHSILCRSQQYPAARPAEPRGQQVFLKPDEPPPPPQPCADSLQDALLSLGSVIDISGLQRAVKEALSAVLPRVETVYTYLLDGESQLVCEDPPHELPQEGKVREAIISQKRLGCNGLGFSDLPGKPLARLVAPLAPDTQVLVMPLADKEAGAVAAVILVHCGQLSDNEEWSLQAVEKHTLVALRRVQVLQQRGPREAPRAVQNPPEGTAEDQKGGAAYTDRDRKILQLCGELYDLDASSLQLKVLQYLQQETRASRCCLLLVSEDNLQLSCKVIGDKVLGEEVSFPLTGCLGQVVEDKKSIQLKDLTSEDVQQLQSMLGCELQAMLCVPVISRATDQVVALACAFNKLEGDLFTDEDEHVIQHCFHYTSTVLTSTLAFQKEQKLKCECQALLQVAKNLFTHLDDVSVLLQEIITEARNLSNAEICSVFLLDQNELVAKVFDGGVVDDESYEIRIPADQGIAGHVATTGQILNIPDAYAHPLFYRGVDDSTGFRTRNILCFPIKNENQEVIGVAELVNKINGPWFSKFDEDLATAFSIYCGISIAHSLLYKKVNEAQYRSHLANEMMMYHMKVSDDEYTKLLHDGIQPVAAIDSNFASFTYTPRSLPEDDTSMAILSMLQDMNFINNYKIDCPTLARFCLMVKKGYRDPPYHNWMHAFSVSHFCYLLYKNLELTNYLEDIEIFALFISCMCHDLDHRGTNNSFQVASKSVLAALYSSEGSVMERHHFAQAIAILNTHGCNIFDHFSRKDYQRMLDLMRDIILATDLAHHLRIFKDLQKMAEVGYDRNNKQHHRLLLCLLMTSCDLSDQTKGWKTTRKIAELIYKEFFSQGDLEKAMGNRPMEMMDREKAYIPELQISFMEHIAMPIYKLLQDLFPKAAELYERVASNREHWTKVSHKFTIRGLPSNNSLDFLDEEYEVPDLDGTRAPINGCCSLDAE
Cone cGMP-specific 3',5'-cyclic phosphodiesterase subunit alpha', sequence (P51160 whole entry, the tested form may be a part): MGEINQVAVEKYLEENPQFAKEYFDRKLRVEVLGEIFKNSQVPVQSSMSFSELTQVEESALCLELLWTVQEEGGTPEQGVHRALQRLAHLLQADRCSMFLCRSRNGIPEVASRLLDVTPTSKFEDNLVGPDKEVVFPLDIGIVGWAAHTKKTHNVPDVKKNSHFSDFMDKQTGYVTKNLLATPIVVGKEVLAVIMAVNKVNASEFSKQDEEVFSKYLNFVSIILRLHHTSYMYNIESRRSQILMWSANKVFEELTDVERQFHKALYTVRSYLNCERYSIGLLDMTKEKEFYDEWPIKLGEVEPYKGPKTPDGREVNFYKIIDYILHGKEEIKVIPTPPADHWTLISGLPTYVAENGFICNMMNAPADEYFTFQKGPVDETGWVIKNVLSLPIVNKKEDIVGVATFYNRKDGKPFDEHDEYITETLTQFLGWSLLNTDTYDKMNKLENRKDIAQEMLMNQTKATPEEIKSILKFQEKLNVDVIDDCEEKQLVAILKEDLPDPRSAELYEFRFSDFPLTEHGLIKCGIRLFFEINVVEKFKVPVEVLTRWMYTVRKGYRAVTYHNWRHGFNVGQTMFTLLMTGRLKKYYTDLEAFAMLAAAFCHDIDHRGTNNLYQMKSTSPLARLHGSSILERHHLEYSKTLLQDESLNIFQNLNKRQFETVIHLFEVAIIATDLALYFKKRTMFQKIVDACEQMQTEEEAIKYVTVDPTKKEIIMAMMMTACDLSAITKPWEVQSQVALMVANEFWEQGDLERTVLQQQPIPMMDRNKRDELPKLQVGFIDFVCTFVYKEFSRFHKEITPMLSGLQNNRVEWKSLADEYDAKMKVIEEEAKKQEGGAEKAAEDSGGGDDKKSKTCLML
cGMP-inhibited 3',5'-cyclic phosphodiesterase 3B (Homo sapiens), sequence (Q13370 whole entry, looked up, the tested form may be a part): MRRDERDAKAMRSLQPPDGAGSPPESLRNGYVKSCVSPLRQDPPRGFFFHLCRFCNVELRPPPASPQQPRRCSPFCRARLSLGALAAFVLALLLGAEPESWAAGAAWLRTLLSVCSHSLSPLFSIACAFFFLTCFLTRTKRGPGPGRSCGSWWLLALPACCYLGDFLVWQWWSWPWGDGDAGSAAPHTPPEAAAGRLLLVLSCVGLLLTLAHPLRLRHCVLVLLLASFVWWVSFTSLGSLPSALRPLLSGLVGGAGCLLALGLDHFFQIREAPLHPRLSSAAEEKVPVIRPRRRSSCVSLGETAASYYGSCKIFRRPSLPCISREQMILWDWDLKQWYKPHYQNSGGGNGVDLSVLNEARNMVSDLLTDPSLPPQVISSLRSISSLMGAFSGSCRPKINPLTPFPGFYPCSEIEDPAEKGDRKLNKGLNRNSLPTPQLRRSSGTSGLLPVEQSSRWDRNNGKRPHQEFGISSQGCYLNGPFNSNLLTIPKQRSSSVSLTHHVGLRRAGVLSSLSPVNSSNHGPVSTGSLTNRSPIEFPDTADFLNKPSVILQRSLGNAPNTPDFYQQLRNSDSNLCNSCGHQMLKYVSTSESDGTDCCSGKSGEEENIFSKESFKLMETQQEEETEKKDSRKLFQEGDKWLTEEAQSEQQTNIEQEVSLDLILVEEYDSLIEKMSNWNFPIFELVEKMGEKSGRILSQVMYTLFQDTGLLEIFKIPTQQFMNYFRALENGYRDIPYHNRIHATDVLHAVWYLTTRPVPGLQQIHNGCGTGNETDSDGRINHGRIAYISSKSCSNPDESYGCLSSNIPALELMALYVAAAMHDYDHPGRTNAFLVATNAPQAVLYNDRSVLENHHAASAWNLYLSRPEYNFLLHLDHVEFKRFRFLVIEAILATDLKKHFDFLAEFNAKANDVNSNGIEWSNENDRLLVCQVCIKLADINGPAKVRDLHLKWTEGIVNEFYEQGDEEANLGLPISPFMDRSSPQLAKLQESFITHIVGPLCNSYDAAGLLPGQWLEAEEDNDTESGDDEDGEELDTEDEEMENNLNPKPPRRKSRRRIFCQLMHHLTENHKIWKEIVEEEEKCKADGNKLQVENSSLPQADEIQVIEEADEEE
Dual specificity calcium/calmodulin-dependent 3',5'-cyclic nucleotide phosphodiesterase 1A (Homo sapiens), sequence (P54750 whole entry): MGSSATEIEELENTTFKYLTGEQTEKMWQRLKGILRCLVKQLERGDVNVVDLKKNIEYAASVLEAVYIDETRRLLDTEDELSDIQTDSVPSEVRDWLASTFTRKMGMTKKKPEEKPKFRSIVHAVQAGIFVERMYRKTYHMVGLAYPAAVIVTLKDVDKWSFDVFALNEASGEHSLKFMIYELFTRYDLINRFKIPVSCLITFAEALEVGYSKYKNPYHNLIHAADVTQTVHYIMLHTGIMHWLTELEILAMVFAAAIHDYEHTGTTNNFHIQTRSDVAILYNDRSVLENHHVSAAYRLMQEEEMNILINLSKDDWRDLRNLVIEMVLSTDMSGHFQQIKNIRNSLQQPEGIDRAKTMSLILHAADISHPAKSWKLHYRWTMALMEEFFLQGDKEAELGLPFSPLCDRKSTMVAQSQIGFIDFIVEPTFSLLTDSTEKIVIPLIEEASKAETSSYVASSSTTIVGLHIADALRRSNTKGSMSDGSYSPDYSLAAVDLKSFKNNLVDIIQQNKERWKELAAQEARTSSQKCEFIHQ

As usually defined, the inhibition is the drop in the measured response relative to a control, in per cent. For orientation: MRT means a mean duration of stay, worked out from the concentration-time curve. The IC50 is the point on the concentration scale where inhibition reaches its midpoint. Broadly, the Tmax is the time from dosing to the highest level. Broadly, the AUC is concentration integrated over time. As usually defined, the half-life is how long it takes for the measured level to halve. By ED50 is commonly meant the dose that gives a 50% effect, or the effect in half of the subjects. Usually AUC(0-inf) stands for the area under the concentration-time curve extrapolated to infinity. What is called AUC(0-t) is exposure summed from dosing to a finite time, without extrapolation to infinity. By clearance is commonly meant the volume of plasma or blood freed of the substance per unit of time. By Cmax is commonly meant the maximum level reached in the sampled fluid or tissue. What is called bioavailability is the share of a dose that reaches the circulation, judged against a reference dose that is usually intravenous. On to `CCc1ccc([C@@H]2c3[nH]c4ccccc4c(=O)c3CN2c2ncc(-c3ccccn3)cn2)s1`, for which the inhibition in data set [1] was determined as 7%; in data set [3] it was 81%; in data set [11], 39%; in data set [14] it was 10%; in [22] it was 9.5%. The figures for the MRT in [2] and in data set [21] were 2.9 h and 6.7 h, respectively. Also, the IC50 came out at 1.2 nM in [4], 0.52 nM in data set [16] and 2.7 nM in data set [26]. Further, the Ratio IC50 in the data set filed under Homo sapiens [5] is 5.2; in the data set filed under Homo sapiens [6] it was greater than 10000; in the data set listed under Homo sapiens [7] it was greater than 10000; in the data set listed under Homo sapiens [12], greater than 10000; in the data set listed under Homo sapiens [19] it was greater than 2500; in the data set filed under Homo sapiens [29], 2.5. Further, the Tmax in data set [8] is 6 min; in data set [24], 2.8 h. The same compound registered an AUC in the data set with Rattus norvegicus [9] of 231.9 ng·h/mL. The results for the half-life in [10] and in data set [27] were 1.9 h and 4.3 h, respectively. In addition, the ED50 in the data set with Oryctolagus cuniculus amounted to 0.0217 mg/kg. In [13], the Vd was 72.7 L/kg. The Activity in the data set on Thoracic aorta is recorded as greater than 90%. The same compound registered an AUC(0-inf) in [15] of 125 ng·h/mL. Besides, the AUC(0-t) at 24 h in data set [17] came to 121 ng·h/mL; in data set [18], 225 ng·h/mL. The same compound showed a clearance in data set [20] of 287 mL/min/kg. In addition, the values for the highest concentration (Cmax) in data set [23] and in data set [28] were 308 ng/mL and 27.5 ng/mL, respectively. In the data set on Rattus norvegicus [25], the Vdss is 181.3 L/kg. In addition, the bioavailability in [30] stood at 24.7%.
Turning to `CCc1ccc(C2c3[nH]c4ccccc4c(=O)c3CN2c2ncccn2)s1` (stereo not drawn), the inhibition came to 3.5% in [31], 2.5% in [32], 37% in data set [33] and 8% in data set [34]. The values for the IC50 in data set [4] and in data set [16] were 3.7 nM and 2.5 nM, respectively. Also, the Ratio IC50 in the data set filed under Homo sapiens [6] is greater than 10000; in the data set listed under Homo sapiens [7] it was greater than 10000; in the data set listed under Homo sapiens [12] it was greater than 10000; in the data set filed under Homo sapiens [19], greater than 2500; in the data set listed under Homo sapiens [29], 1.5.
